Data set [1] concerns Human immunodeficiency virus 1. Kind of data set: Antiviral activity against wild-type HIV1 NL4-3 infected infected in human MT2 cells assessed as reduction in HIV1 integrated DNA at 5 uM and measured after 30 hrs post infection by Alu-LTR PCR protocol based method. Type of data set: functional, organism-based. A digest of the protocol: (§1)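 MT-2 cells were infected with NL4-3 at MOI 0.1 and incubated with test or reference agents at 20, 5 or 1 μM. Real-time PCR measured integrated HIV-1 DNA and intracellular and extracellular genomic HIV-1 RNA at 30 h post-infection. Levels are expressed as a percentage of the no-drug control culture.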

The subject of data set [2] is Human immunodeficiency virus 1. Kind of data set: Antiviral activity against HIV1 11808 harboring protease L10F/K20T/V32I/L33F/I54V/G73S/I84V/L89V/L90M mutant infected in human TZM-bl cells infected with supernatants from virus-infected human MT2 cells treated with compound for 72 hrs assessed as reduction in viral replication after 48 hrs by bright Glo-luciferase reporter gene assay. It is filed as functional, organism-based. Conditions: Human immunodeficiency virus 1, 11808. A digest of the protocol:
(§2)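 BiCycle assay: MT-2 cells infected with a drug-resistant HIV-1 strain in the presence of compound dilutions. Virus produced in this first round is then measured by infecting TZM-bl cells. The readout is IC50.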

Data set [3] deals with Human immunodeficiency virus 1. Kind of data set: Antiviral activity against HIV1 7400 harboring nucleoside reverse transcriptase M41L/D67N/M184V/L210W/T215Y mutant infected in human TZM-bl cells infected with supernatants from virus-infected human MT2 cells treated with compound for 72 hrs assessed as reduction in viral replication after 48 hrs by bright Glo-luciferase reporter gene assay. Type of data set: functional, organism-based. Conditions: Human immunodeficiency virus 1, 7400. A digest of the protocol:
as §2

Data set [4] relates to Human immunodeficiency virus 1. The experiment in a line: Selectivity ratio of IC50 for HIV1 12465 harboring protease M46I/I54V/Q58E/T74P/V82L/L90M mutant infected in human MT2 cells to IC50 for HIV1 NL4-3 infected in human MT2 cells. Type of data set: functional. A digest of the protocol: (§3)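 Fold change is the IC50 against the resistant strain divided by the IC50 against the wild-type NL4–3 reference. Both IC50 values come from the BiCycle assay (MT-2 infection, then TZM-bl readout of progeny virus).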

Data set [5] relates to Human immunodeficiency virus 1. The experiment in a line: Antiviral activity against wild-type HIV1 NL4-3 infected infected in human MT2 cells assessed as reduction in extracellular RNA at 5 uM and measured after 30 hrs post infection by Alu-LTR PCR protocol based method. It is filed as functional, organism-based. A digest of the protocol: as §1
The test system of data set [6] is Human immunodeficiency virus 1. Kind of data set: Selectivity ratio of IC50 for HIV1 11845 harboring integrase 140S/148H double mutant mutant infected in human MT2 cells to IC50 for HIV1 NL4-3 infected in human MT2 cells. Type of data set: functional. A digest of the protocol:
as §3

Data set [7] in a line: Selectivity index, ratio of TD50 for cytotoxicity aginst human PBMC cells to IC50 for antiviral activity against wild type HIV1 NL4-3 infected in human TZM-bl cells assessed as reduction in viral replication after 48 hrs by bright Glo-luciferase reporter gene assay based BiCycle assay. It is filed as toxicity, cell-based. Particulars: read-out: Selectivity Index. A digest of the protocol:
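SI calculated as TD50 from the PBMC MTS assay divided by IC50 from the BiCycle antiviral assay (MT-2 infection followed by TZM-bl read-out).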

For data set [8], the system named is Human immunodeficiency virus 1. Kind of data set: Antiviral activity against HIV1 12465 harboring protease M46I/I54V/Q58E/T74P/V82L/L90M mutant infected in human TZM-bl cells infected with supernatants from virus-infected human MT2 cells treated with compound for 72 hrs assessed as reduction in viral replication after 48 hrs by bright Glo-luciferase reporter gene assay. Type of data set: functional, organism-based. Conditions: Human immunodeficiency virus 1, 12465. A digest of the protocol: as §2
(A reporter such as luciferase makes a cellular process visible.)

A short description of data set [9]: Inhibition of synthesized Nucleocapsid protein (11 to 55 residues) assessed as reduction in NC-induced cTAR DNA destabilization pre-treated with cTAR and Nucleocapsid (11-55) for 15 mins followed by compound addition at 10 uM by spectroflurometry relative to control. A digest of the protocol: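 NC chaperone inhibition assay: fluorescence monitoring of NC-induced destabilization of cTAR DNA labelled with Alexa488 at the 5′ end and Dabcyl quencher at the 3′ end. Compound is tested at 10 μM.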

Data set [10] concerns Human immunodeficiency virus 1. Kind of data set: Antiviral activity against HIV1 11845 harboring integrase 140S/148H double mutant infected in human TZM-bl cells infected with supernatants from virus-infected human MT2 cells treated with compound for 72 hrs assessed as reduction in viral replication after 48 hrs by bright Glo-luciferase reporter gene assay. Type of data set: functional, organism-based. Conditions: Human immunodeficiency virus 1, 11845. A digest of the protocol:
as §2

Data set [11] concerns Human immunodeficiency virus 1. The experiment in a line: Antiviral activity against wild-type HIV1 NL4-3 infected infected in human MT2 cells assessed as reduction in HIV1 intracellular genomic RNA level at 5 uM and measured after 30 hrs post infection by TaqMan probe based RT-PCR analysis. Type of data set: functional, organism-based. A digest of the protocol: as §1
(In general: Quantitative PCR measures a nucleic acid by following its amplification.)

Data set [12] has as its system Human immunodeficiency virus 1. Kind of data set: Selectivity ratio of IC50 for HIV1 12229 harboring non-nucleoside reverse transcriptase L100I/K103N/H221Y mutant infected in human MT2 cells to IC50 for HIV1 NL4-3 infected in human MT2 cells. It is filed as functional. A digest of the protocol:
as §3

Data set [13] relates to Human immunodeficiency virus 1. Kind of data set: Selectivity ratio of IC50 for HIV1 7400 harboring nucleoside reverse transcriptase M41L/D67N/M184V/L210W/T215Y mutant infected in human MT2 cells to IC50 for HIV1 NL4-3 infected in human MT2 cells. Type of data set: functional. A digest of the protocol:
as §3

Data set [14] concerns Human immunodeficiency virus 1. Kind of data set: Antiviral activity against wild-type HIV1 NL4-3 infected infected in human MT2 cells assessed as reduction in HIV1 extracellular genomic RNA level at 5 uM and measured after 30 hrs post infection by TaqMan probe based RT-PCR analysis. Type of data set: functional, organism-based. A digest of the protocol:
as §1

For data set [15], the system named is Human immunodeficiency virus 1. Kind of data set: Antiviral activity against HIV1 7401 harboring nucleoside reverse transcriptase M41L/E44D/D67N/T69D/M184V/L210W/T215Y mutant infected in human TZM-bl cells infected with supernatants from virus-infected human MT2 cells treated with compound for 72 hrs assessed as reduction in viral replication after 48 hrs by bright Glo-luciferase reporter gene assay. Type of data set: functional, organism-based. Particulars: Human immunodeficiency virus 1, 7401. A digest of the protocol:
as §2

In data set [16] the test system is Human immunodeficiency virus 1. Kind of data set: Antiviral activity against wild type HIV1 NL4-3 infected in human TZM-bl cells assessed as reduction in viral replication after 48 hrs by bright Glo-luciferase reporter gene assay based BiCycle assay. Type of data set: functional, organism-based. Conditions: Human immunodeficiency virus 1, NL4-3, TZM-bl. A digest of the protocol: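 BiCycle format: MT-2 cells infected with wild-type NL4-3 in the presence of compound dilutions. Virus produced in this first round was then quantified by infecting TZM-bl cells. IC50 was derived from the dose-response data.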

Data set [17] relates to Human immunodeficiency virus 1. The experiment in a line: Selectivity ratio of IC50 for HIV1 12231 harboring non-nucleoside reverse transcriptase 103N/179F/181C mutant infected in human MT2 cells to IC50 for HIV1 NL4-3 infected in human MT2 cells. It is filed as functional. A digest of the protocol:
as §3

Data set [18] deals with Human immunodeficiency virus 1. The experiment in a line: Antiviral activity against wild-type HIV1 NL4-3 infected in human TZM-bl cells treated with compound assessed as reduction in viral replication after 48 hrs by bright Glo-luciferase reporter gene assay based monocycle assay. Particulars: Human immunodeficiency virus 1, NL4-3.
Data set [19] relates to Human immunodeficiency virus 1. Kind of data set: Selectivity ratio of IC50 for HIV1 11808 harboring protease L10F/K20T/V32I/L33F/I54V/G73S/I84V/L89V/L90M mutant infected in human MT2 cells to IC50 for HIV1 NL4-3 infected in human MT2 cells. Type of data set: functional. A digest of the protocol: as §3
The subject of data set [20] is Human immunodeficiency virus 1. The experiment in a line: Antiviral activity against HIV1 12231 harboring non-nucleoside reverse transcriptase 103N/179F/181C mutant infected in human TZM-bl cells infected with supernatants from virus-infected human MT2 cells treated with compound for 72 hrs assessed as reduction in viral replication after 48 hrs by bright Glo-luciferase reporter gene assay. It is filed as functional, organism-based. Particulars: Human immunodeficiency virus 1, 12231. A digest of the protocol:
as §2

Data set [21] deals with Human immunodeficiency virus 1. The experiment in a line: Antiviral activity against HIV1 12229 harboring non-nucleoside reverse transcriptase L100I/K103N/H221Y mutant infected in human TZM-bl cells infected with supernatants from virus-infected human MT2 cells treated with compound for 72 hrs assessed as reduction in viral replication after 48 hrs by bright Glo-luciferase reporter gene assay. Conditions: Human immunodeficiency virus 1, 12229. Type of data set: functional, organism-based. A digest of the protocol:
as §2

Data set [22] can be described thus: Cytotoxicity against human PBMC cells assessed as reduction in cell viability after 7 days by MTS assay. Type of data set: cell-based. Particulars: read-out: TD50. A digest of the protocol: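 Cytotoxicity in peripheral blood mononuclear cells by MTS assay, giving TD50. Only compounds that met the BiCycle IC50 ≤ 5 μM criterion and were positive in the NC inhibition assay were tested.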

Data set [23] has as its system Human immunodeficiency virus 1. Kind of data set: Selectivity ratio of IC50 for HIV1 7401 harboring nucleoside reverse transcriptase M41L/E44D/D67N/T69D/M184V/L210W/T215Y mutant infected in human MT2 cells to IC50 for HIV1 NL4-3 infected in human MT2 cells. Type of data set: functional. A digest of the protocol:
as §3

The subject of data set [24] is Human immunodeficiency virus 1. The experiment in a line: Antiviral activity against wild-type HIV1 NL4-3 infected in human TZM-bl cells infected with supernatants from virus-infected human HeLa P4.R5MAGI cells treated with compound for 72 hrs assessed as reduction in viral replication after 48 hrs by bright Glo-luciferase reporter gene assay. It is filed as functional, organism-based. Conditions: Human immunodeficiency virus 1, NL4-3.

Calls of active or inactive are those of the source.

A word on the IC50: it is the point on the concentration scale where inhibition reaches its midpoint. In general, inhibition refers to the percentage by which the read-out fell short of the control.

Turning to `Nc1nc(CCOC(=O)c2ccc(COc3ccccc3-c3csc(N)n3)cc2)cs1.O=C(O)C(F)(F)F.O=C(O)C(F)(F)F`, the outcome in data set [1] was inactive. The IC50 turned out to be 1100 nM in [2]; 100 nM in data set [3]; 400 nM in data set [8]; 700 nM in data set [10]; 500 nM in data set [15]; 300 nM in data set [16]. Also, the IC50 amounted to 1200 nM in data set [18], 700 nM in data set [20] and 300 nM in data set [21]. In addition, the “Ratio IC50” value is recorded as 1.2 in data set [4]; 2.3 in data set [6]; 1 in data set [12]; 0.4 in data set [13]; 2.2 in data set [17]; 3.6 in [19]. In addition, in [23], the “Ratio IC50” value came out at 1.5. The outcome in [5], in data set [11] and in data set [14] was Active. Besides, the selectivity ratio at 48 h in data set [7] was found to be 53. Moreover, in data set [9], the inhibition was 18%. For the same compound, the CC50 at 168 h in data set [22] was found to be 16000 nM.
Regarding `Nc1nc(-c2ccccc2OCc2ccc(C(=O)O)cc2)cs1`, the inhibition in data set [9] amounted to 6%. Moreover, in data set [24], the IC50 was 95000 nM.

Values taken from ChEMBL document CHEMBL4433210, “Synthesis and Evaluation of Bifunctional Aminothiazoles as Antiretrovirals Targeting the HIV-1 Nucleocapsid Protein” (ACS Med Chem Lett, 2019).
